Assay results gathered from unrelated publications.
Target: Interleukin-1 receptor-associated kinase 1 (IRAK1, Homo sapiens, UniProt P51617)

SMILES | assay | conditions | quantity | value
COc1cc(-c2cc(-c3ccc(N4CCNCC4)cc3)cnc2C)cc(OC)c1OC | enzyme activity, inhibitor | 0.1 µM | inhibition | 2%
CN(C)C1CCN(CC#Cc2nn(C3CCCC3)c3nc(NCc4ccccc4)ncc23)C1 (stereo not drawn) | enzyme activity, inhibitor, FRET | 0.1 µM | inhibition | 6%
COCCOc1nc(-c2ccc(Cl)nc2)nc2c1CN(C(=O)c1ncn3ccccc13)CC2 | cell-free assay, competition with immobilised ligand | 0.1 µM | remaining binding | 100%
COc1ccc(COc2ccc(Cc3cnc(N)nc3N)cc2OC)cc1 | cell-free assay | 0.5 µM | remaining signal | 123%
CC(C)(C)c1nc2c(s1)c1nc(N)ncc1c1ccc(NS(=O)(=O)c3c(F)cccc3F)c(F)c12 | enzyme activity, inhibitor, radiometric | 1 µM | remaining activity | 90%
CC/C(=N\NC(=O)NCc1cccc(O)c1)c1ccc(O)c(C)c1O | enzyme activity, inhibitor | 0.1 µM | inhibition | -0.6%
CS(=O)(=O)c1cc(C2(NC(=O)c3cncc4c3cnn4-c3ccc(F)cc3)CC2)ccn1 | cell-free assay, competition with immobilised ligand | 1 µM | remaining binding | 87%
c1ccc(CNc2nc(N3CCOc4ccccc43)nc3c2CCCC3)cc1 | target engagement in cells, inhibitor, chemoproteomics | 20 mM | inhibition | -2.4%
Cc1cc(C)c(-n2ccn3nc(-c4cccnc4)cc23)cc1NC(=O)c1cc(C#N)cc(S(F)(F)(F)(F)F)c1 | cell-free assay, competition with immobilised ligand | 0.1 µM | remaining binding | 87.3%
Cc1ccc(Nc2nccc(N(C)c3ccc4c(C)n(C)nc4c3)n2)cc1S(N)(=O)=O | enzyme activity, inhibitor | 0.3 µM | inhibition | -6%
N#CCCc1ccc2c(c1)-c1[nH]c3ccc([N+](=O)[O-])cc3c1CC(=O)N2 | cell-free assay | 0.5 µM | remaining signal | 74.9%
CCCOc1ccc([C@@H]2[C@@H](C(=O)O)[C@H](c3ccc4c(c3)OCO4)CN2CC(=O)Nc2c(CC)cccc2CC)cc1 | cell-free assay, competition with immobilised ligand | 1 µM | remaining binding | 96%
COc1cc(Nc2cnc(C#N)c(O[C@H](C)CN(C)C)n2)ncc1-c1cnn(C)c1 | enzyme activity, inhibitor, radiometric | 10 µM | remaining activity | 9%
FC(F)(F)Oc1cccc(-c2cnc3ccc(-c4ccncc4)nn23)c1 | enzyme activity, inhibitor, radiometric | 1 µM | activity vs control | 52%
Cc1nc(Cc2cccc(C(F)(F)F)c2)sc1-c1ccc(C(N)=O)nc1 | cell-free assay, competition with immobilised ligand | 1 µM | remaining binding | 100%
CCCS(=O)(=O)Nc1ccc(F)c(C(=O)c2c[nH]c3ncc(-c4ccc(Cl)cc4)cc23)c1F | enzyme activity, inhibitor | 1 µM | inhibition | < 10%
Cc1cnc(NC2CCOCC2)nc1-n1cnc(C(=O)NC(CN)c2cc(F)cc(Cl)c2)c1 (stereo not drawn) | enzyme activity, inhibitor, radiometric | 1 µM | remaining activity | 101%
Cc1sc(C(=O)NC2COC2)cc1-n1cc(NC(=O)Nc2c(F)cccc2Cl)cn1 | enzyme activity, inhibitor | 10 µM | remaining activity | 79.9%
CCCOc1ccc(OC)c(F)c1C(=O)c1ccc(C(=O)N[C@@H]2CNC[C@H]2NC(=O)c2ccc3[nH]ncc3c2)cc1 | enzyme activity, inhibitor | 10 µM | remaining activity | 49%
NS(=O)(=O)c1cc(NC(=O)C2(c3ccccc3Cl)CC2)ccc1Oc1cccc(Cl)c1 | cell-free assay, competition with immobilised ligand | 1 µM | remaining binding | 79%
CCN(CC)CCNC(=O)c1c(C)[nH]c(/C=C2\C(=O)Nc3ccc(F)cc32)c1C | enzyme activity, inhibitor | 10 µM | inhibition | 86%
